According to ChEMBL document CHEMBL3526116, “Toxicological evaluation of acyl glucuronides of nonsteroidal anti-inflammatory drugs using human embryonic kidney 293 cells stably expressing human UDP-glucuronosyltransferase and human hepatocytes” (Drug Metab Dispos, 2011):
Blank lines part the entries; values can stand above or below the molecule they belong to.

Columns and labels:
[1] = system: HEK293; test: Cytotoxicity against HEK293 cells expressing UGT1A3 assessed as decrease in cell viability at 1 mM measured at 24 hrs by MTT assay; assay type: ADME, cell-based; settings: human, hek293, 24 h, 1000 µM
[2] = system: HEK293; test: Cytotoxicity against HEK293 cells expressing UGT1A4 assessed as decrease in cell viability at 1 mM measured at 24 hrs by MTT assay; assay type: ADME, cell-based; settings: human, hek293, 24 h, 1000 µM
[3] = system: HEK293; test: Cytotoxicity against HEK293 cells expressing UGT assessed as decrease in cell viability at 1 mM measured up to 72 hrs by MTT assay; assay type: ADME, cell-based; settings: human, hek293, 72 h, 1000 µM
Method in brief: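 Mock and UGT1A3/UGT1A4 stable HEK293 cells given drug for up to 72 h; viability measured by WST-8-based MTT assay.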

[4] = system: Hepatocyte; test: Drug level in human hepatocytes assessed per 2 x 10^5 cells treated with ibuprofen at 1 mM measured at 6 hrs by LC-MS/MS analysis in absence of acyl glucuronidation inhibitor (-)-borneol; assay type: ADME, cell-based; settings: 1000 µM
[5] = Drug level in cell culture medium treated with ibuprofen at 1 mM measured at 6 hrs by LC-MS/MS analysis in absence of acyl glucuronidation inhibitor (-)-borneol; assay type: physicochemical; settings: 1000 µM
[6] = Drug level in cell culture medium treated with ibuprofen at 1 mM measured at 6 hrs by LC-MS/MS analysis in presence of acyl glucuronidation inhibitor (-)-borneol; assay type: physicochemical; settings: 1000 µM
[7] = system: Nucleic Acid; test: Ratio of drug level in human hepatocytes to HEK293 cells expressing UGT1A3 treated with ibuprofen at 1 mM; assay type: ADME, cell-based, Hepatocyte; settings: 1000 µM
Method in brief: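 Acyl glucuronide in cell fraction (pmol/2 x 10^5 cells) by LC-MS/MS after 6 h exposure in human hepatocytes without (-)-borneol, set against HEK/UGT1A3 cells (2 x 10^5 cells/well, DMEM with 0.5% FBS) exposed to the same drug level; cells pelleted at 3000 x g, resuspended in PBS, extracted with methanol/acetic acid.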

[8] = target: T1, UDP-glucuronosyltransferase 1A3 (Homo sapiens, UniProt P35503); test: Activity of human UGT1A3 expressed in HEK293 cells assessed as enzyme-mediated compound formation per 2 x 10^5 cells treated with ibuprofen at 1 mM measured at 24 hrs by LC-MS/MS analysis; assay type: ADME, cell-based; settings: hek293, 24 h, 1000 µM
T1 sequence (P35503 whole entry): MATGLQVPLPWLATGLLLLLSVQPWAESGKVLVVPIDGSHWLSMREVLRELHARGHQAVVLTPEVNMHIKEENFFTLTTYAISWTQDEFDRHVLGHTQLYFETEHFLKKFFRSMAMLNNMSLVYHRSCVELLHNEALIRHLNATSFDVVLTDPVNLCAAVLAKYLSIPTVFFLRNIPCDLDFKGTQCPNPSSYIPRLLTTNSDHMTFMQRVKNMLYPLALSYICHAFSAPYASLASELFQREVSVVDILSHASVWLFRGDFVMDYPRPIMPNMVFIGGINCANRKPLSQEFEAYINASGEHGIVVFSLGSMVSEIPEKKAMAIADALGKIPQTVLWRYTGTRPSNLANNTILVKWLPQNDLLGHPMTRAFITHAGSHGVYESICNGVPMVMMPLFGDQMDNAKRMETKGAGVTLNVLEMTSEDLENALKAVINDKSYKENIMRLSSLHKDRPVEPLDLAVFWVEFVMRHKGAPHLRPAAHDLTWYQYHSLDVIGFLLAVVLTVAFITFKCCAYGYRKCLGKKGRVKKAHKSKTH
Method in brief: (§1)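 HEK293 stably expressing human UGT1A3 (G418-selected), 2 x 10^5 cells/well in 1 mL DMEM with 0.5% FBS, exposed immediately to drug for 6, 12 or 24 h; DMSO ≤0.1% final. Cells and medium separated by centrifugation, cell fraction resuspended in PBS; aliquots mixed 1:1 with methanol/acetic acid (100:1), spun, supernatant analysed by LC-MS/MS. Triplicate determinations, mean ± SD.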

[9] = target: T1, UDP-glucuronosyltransferase 1A3; test: Activity of human UGT1A3 expressed in HEK293 cells assessed as enzyme-mediated compound formation in cell culture medium treated with ibuprofen at 1 mM measured at 6 to 24 hrs by LC-MS/MS analysis; assay type: ADME, cell-based; settings: hek293, 1000 µM; method in brief: as §1
[10] = target: T1, UDP-glucuronosyltransferase 1A3; test: Activity of human UGT1A3 expressed in HEK293 cells assessed as enzyme-mediated compound formation in cell culture medium treated with ibuprofen at 1 mM by LC-MS/MS analysis; assay type: ADME, cell-based; settings: hek293, 1000 µM, TDE = time-dependent effect; method in brief: as §1
[11] = system: Hepatocyte; test: Drug level in human hepatocytes assessed per 2 x 10^5 cells treated with ibuprofen at 1 mM measured at 6 hrs by LC-MS/MS analysis in presence of acyl glucuronidation inhibitor (-)-borneol; assay type: ADME, cell-based; settings: 1000 µM
[12] = system: Hepatocyte; test: Cytotoxicity against human hepatocytes assessed as decrease in cell viability by measuring intracellular ATP content at 1 mM measured at 6 hrs by CellTiter-Glo luminescent assay in absence of acyl glucuronidation inhibitor (-)-borneol; assay type: cell-based; settings: 1000 µM
Method in brief: (§2)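 Human hepatocytes (pooled, cryopreserved), 2 × 10^4 cells/well on collagen in HCM with 0.5% FBS and 10 nM estradiol; 30-min preincubation ± 1 mM (-)-borneol, then drug 6 h. Intracellular ATP measured by CellTiter-Glo luminescence, percent of control cells. Triplicates, mean ± SD.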

[13] = system: HEK293; test: Cytotoxicity against HEK293 cells expressing UGT1A4 assessed as decrease in cell viability at 1 mM by MTT assay; assay type: ADME, cell-based; settings: human, hek293, 1000 µM; TDE = time-dependent effect
[14] = system: HEK293; test: Cytotoxicity against HEK293 cells expressing UGT1A4 assessed as decrease in cell viability by measuring intracellular ATP content at 1 mM by CellTiter-Glo luminescent assay; assay type: ADME, cell-based; settings: human, hek293, 1000 µM; TDE = time-dependent effect
Method in brief: (§3)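 UGT1A3 or UGT1A4 stable HEK293 cells, 2 x 10^4 cells/well in 0.1 mL DMEM with 0.5% FBS, drug for 6, 12 or 24 h. Viability from intracellular ATP via CellTiter-Glo luminescence, expressed as percent of control cells. Mean ± SD of triplicates.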

[15] = system: HEK293; test: Cytotoxicity against mock transfected HEK293 cells assessed as decrease in cell viability at 1 mM by MTT assay; assay type: cell-based; settings: human, hek293, 1000 µM; TDE = time-dependent effect
[16] = system: HEK293; test: Cytotoxicity against mock transfected HEK293 cells assessed as decrease in cell viability by measuring intracellular ATP content at 1 mM by CellTiter-Glo luminescent assay; assay type: cell-based; settings: human, hek293, 1000 µM; TDE = time-dependent effect
Method in brief: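 Mock-transfected HEK293 cells seeded at 2 x 10^4 cells/well in DMEM with 0.5% FBS, drug added at once and incubated 6, 12 or 24 h. Viability read either by WST-8 (CCK-8) formazan absorbance at 450 nm or by intracellular ATP luminescence (CellTiter-Glo), as percent of control cells; mean ± SD of triplicates. Final DMSO ≤0.1%.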

[17] = system: Hepatocyte; test: Cytotoxicity against human hepatocytes assessed as decrease in cell viability by measuring intracellular ATP content at 1 mM measured at 6 hrs by CellTiter-Glo luminescent assay in presence of acyl glucuronidation inhibitor (-)-borneol; assay type: cell-based; settings: 1000 µM; method in brief: as §2
[18] = system: Hepatocyte; test: Cytotoxicity against human hepatocytes assessed as decrease in cell viability at 1 mM measured at 6 hrs […] in presence of acyl glucuronidation inhibitor (-)-borneol; assay type: cell-based; settings: 1000 µM
[19] = system: Hepatocyte; test: Cellular uptake in human hepatocytes at 1 mM measured at 6 hrs by LC-MS/MS analysis in presence of acyl glucuronidation inhibitor (-)-borneol; assay type: ADME, cell-based; settings: 1000 µM
Method in brief: (§4)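 Cryopreserved pooled human hepatocytes on collagen-coated wells, 2 × 10^5 cells/well in HCM medium with 0.5% FBS, preincubated 30 min with or without 1 mM (-)-borneol, then drug for 6 h; DMSO ≤0.2% final. Parent drug in cell fraction measured by LC-MS/MS after methanol/acetic acid extraction. Mean ± SD of triplicates.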

[20] = system: Hepatocyte; test: Cellular uptake in human hepatocytes at 1 mM measured at 6 hrs by LC-MS/MS analysis in absence of acyl glucuronidation inhibitor (-)-borneol; assay type: ADME, cell-based; settings: 1000 µM; method in brief: as §4
[21] = system: HEK293; test: Genotoxicity in HEK293 cells expressing UGT1A3 assessed as DNA strand breaks at 1 mM after 24 hrs by comet assay; assay type: toxicity, cell-based; settings: human, hek293, 24 h, 1000 µM
Method in brief: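 Alkaline comet assay: HEK/UGT1A3 cells seeded 24 h before, treated 24 h in DMEM with 0.5% FBS (vehicle 0.1% DMSO; MMS 0.1 mM positive control). Cells embedded in LMP agarose, lysed 1 h at 4°C at pH 10, unwound 30 min in NaOH/EDTA, electrophoresed 300 mA 20 min, ethidium-stained; tail moment scored on 150-180 comets over >3 experiments, median (IQR).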

[22] = system: HEK293; test: Cytotoxicity against HEK293 cells expressing UGT1A3 assessed as decrease in cell viability at 1 mM by MTT assay; assay type: ADME, cell-based; settings: human, hek293, 1000 µM; TDE = time-dependent effect
[23] = system: HEK293; test: Cytotoxicity against HEK293 cells expressing UGT1A3 assessed as decrease in cell viability by measuring intracellular ATP content at 1 mM by CellTiter-Glo luminescent assay; assay type: ADME, cell-based; settings: human, hek293, 1000 µM; TDE = time-dependent effect; method in brief: as §3
[24] = system: HEK293; test: Cytotoxicity against HEK293 cells expressing UGT assessed as LDH leakage at 1 mM after 6 to 24 hrs by spectrophotometric analysis relative to total cell LDH level; assay type: ADME, cell-based; settings: human, hek293, 1000 µM
Method in brief: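 Stable UGT-expressing or mock HEK293 lines in DMEM with 0.5% FBS, 2 x 10^4 cells/well, drug for 6, 12 or 24 h. LDH released into medium read at 490 nm (690 nm reference); percentage calculated against maximum release from control cells lysed with 1% Triton X-100.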

SMILES: CC1=C(CC(=O)O)c2cc(F)ccc2/C1=C\c1ccc([S+](C)[O-])cc1 (stereo unspecified)
Activity [1]: Non-toxic

SMILES: CC(=O)Oc1ccccc1C(=O)O [ASPIRIN]
Activity [1]: Non-toxic

SMILES: CCCN(CCC)S(=O)(=O)c1ccc(C(=O)O)cc1 [PROBENECID]
Activity [1]: Non-toxic

SMILES: O=C(O)c1cccnc1Nc1cccc(C(F)(F)F)c1 [NIFLUMIC ACID]
Activity [1]: Non-toxic

SMILES: NS(=O)(=O)c1cc(C(=O)O)c(NCc2ccco2)cc1Cl [FUROSEMIDE]
Activity [1]: Non-toxic

SMILES: O=C(O)c1ccccc1O [SALICYLIC ACID]
Activity [2]: Non-toxic
Activity [3]: Non-toxic
Activity [1]: Non-toxic

Drug metabolism [4]: 27.7 pmol
Drug metabolism [5]: 1156.7 pmol/mL
Drug metabolism [6]: 126.5 pmol/mL
Ratio [7]: 6
Drug metabolism [8]: 7.2 pmol
Drug metabolism [9]: 114.7 pmol/mL
Drug metabolism [10]: tde
Drug metabolism [11]: 3.5 pmol
SMILES: CC(C)Cc1ccc(C(C)C(=O)O[C@@H]2O[C@H](C(=O)O)[C@@H](O)[C@H](O)[C@H]2O)cc1 (stereo partly specified)

Drug uptake [19]: Active
Drug uptake [20]: Active
SMILES: COc1ccc2cc([C@H](C)C(=O)O)ccc2c1 [NAPROXEN]
Activity [12]: Toxic
Activity [13]: tde
Activity [14]: tde
Activity [15]: tde
Activity [16]: tde
Activity [3]: Non-toxic
Activity [17]: Toxic
Activity [18]: Toxic
Activity [21]: Non-toxic
Activity [22]: tde
Activity [23]: tde
Activity [24]: < 5.4%

SMILES: COc1c(C)c2c(c(O)c1C/C=C(\C)CCC(=O)O)C(=O)OC2 [MYCOPHENOLIC ACID]
Activity [1]: Non-toxic
